# The list is not random: actives were taken first. Their share in the collection is about 4.7%.
# MC4R barr agon = human MC4R agonism via beta-arrestin. 0.98% of 360,000 active. AID 540308. activation, % at 8.9 µM. P32245. U2OS MC4R beta-arrestin complementation, luminescence; percent of melanotan II response, DMSO zero;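 active = activation above a per-plate cutoff, the mean activation of sample wells on that plate plus 3 SD, cut at about 8% in these data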
# Target sequence (P32245 whole entry, looked up): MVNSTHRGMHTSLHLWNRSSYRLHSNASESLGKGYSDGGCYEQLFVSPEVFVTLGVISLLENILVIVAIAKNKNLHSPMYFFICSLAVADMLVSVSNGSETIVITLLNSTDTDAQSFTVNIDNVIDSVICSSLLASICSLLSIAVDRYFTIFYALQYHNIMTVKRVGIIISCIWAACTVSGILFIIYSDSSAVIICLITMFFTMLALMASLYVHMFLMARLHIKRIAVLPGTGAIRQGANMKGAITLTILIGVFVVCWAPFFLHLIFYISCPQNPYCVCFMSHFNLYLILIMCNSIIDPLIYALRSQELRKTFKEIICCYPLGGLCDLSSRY
# AHR act = activators of human aryl hydrocarbon receptor; activation, % at 5 µM; P35869; AHR-responsive luciferase reporter cells, luminescence; 2.5% of 320,000 active; AID 2796; in the data active = activation above about 47%
# HTR2A ag = mouse HTR2A agonism via beta-arrestin recruitment | P35363 | CHO-K1 mHTR2A beta-arrestin complementation, luminescence; percent of 30 µM serotonin response | activation, % at 7.6 µM | 0.66% of 360,000 active | AID 624169;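 active = activation above a run cutoff, the mean activation of all tested compounds plus 3 SD, cut at about 14% in these data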
# MC4R antag cAMP = antagonists of human melanocortin 4 receptor (MC4R); inhibition, % at 6.5 µM; P32245; 0.48% of 360,000 active; MC4R-expressing cells, MTII-stimulated cAMP, LANCE TR-FRET;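 active = inhibition above its plate's cutoff, the mean of tested wells on that plate plus 3 SD, cut at about 29% in these data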
#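 Material: U2OS-MC4R stable cell line | Reagent: Melanotan II challenge after compound preincubation | Doses: One concentration, 6.5 µM nominal | Incubation: 30-min compound preincubation, 1-h Melanotan II challenge, 1-h detection, room temperature | Signal: TR-FRET cAMP assay | Replicates: One well per compound, no replicates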
# FXN GAA850 act = increases GAA850 frataxin promoter reporter activity; HEK293 lucGAA850 FXN promoter luciferase reporter, 24 h; percent of 10 µM SAHA response; 0.56% of 360,000 active; activation, % at 6 µM;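 active = activation above the average of all compounds screened plus 3 SD, cutoff fixed separately per campaign, cut at about 7.5% in these data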
# Numbers stand for hits; i = inactive; nt = no result shown.
SMILES,MC4R barr agon,AHR act,HTR2A ag,MC4R antag cAMP,FXN GAA850 act
O=c1c2ccccc2nnn1-c1ccc(Br)cc1,i,117.2,i,i,i
COc1cccc2c1C(=O)c1ccc3ccccc3c1C2=O,i,62,i,i,i
Cc1ccccc1N1C(=O)c2ccccc2C1O (centres undefined),i,i,i,i,i
C=CCn1c2ccccc2c2nnc(SCN3C(=O)c4ccccc4C3=O)nc21,i,78.3,i,i,i
Cc1ccc(C)c(OCCC(=O)OCC(=O)Nc2ccc(Cl)cn2)c1,9.5,i,i,i,i
CCOc1ccc(C(=O)CCc2nc3ccccc3s2)cc1,i,i,21,i,i
O=C(Nc1ccc2c(c1)OCO2)c1cc(Cl)ccn1,i,67,i,i,i
CC(=O)n1cc([C@H]2C=C(C(=O)Nc3ccccc3)O[C@@H](OCCCCO)C2)c2ccccc21,i,i,i,i,i
COc1ccc2[nH]c3c(c2c1)CCN1C(=O)N([C@@H](C)C(=O)NC2CCCCC2C)C(=O)[C@]31C (some centres undefined),i,i,i,i,i
COc1cc2ccccc2cc1C(=O)NC(=S)Nc1ccc(C(=O)O)cc1,i,52.4,i,i,i
CC(C)NC(=O)C1(C#N)C=C1c1ccccc1 (centres undefined),nt,nt,i,nt,nt
CCOc1ccccc1Nc1nc(-c2sc(NC(=O)c3ccco3)nc2C)cs1,i,66.3,i,i,i
CCCCNC(=O)COC(=O)c1c2c(nc3ccccc13)/C(=C\c1cccs1)CC2,i,nt,i,i,i
Cc1cc(/C=C2/NC(=O)N(c3ccccc3)C2=O)c(C)n1-c1cccnc1,i,108.8,i,i,i
O=C1CC(c2ccccc2)Oc2cc(O)ccc21 (centres undefined),i,i,i,i,i
CC(=O)c1c(C)[nH]c(C(=O)COc2ccc3ccc(=O)oc3c2)c1C,i,56,i,i,i
O=C(O)c1cccc2c1C(=O)c1ccc(-c3ccc(Cl)c(C(F)(F)F)c3)cc1S2(=O)=O,i,i,i,i,i
O=C(OCC(=O)N1CCc2ccccc21)[C@@H]1CCCN1S(=O)(=O)c1ccccc1F,i,i,i,i,i
CN(CCO)c1ccc(C=NNc2ccc([N+](=O)[O-])cc2S(=O)(=O)Nc2ccccc2C(=O)O)cc1,i,i,i,i,i
C(=N\Nc1ccccc1)/c1nc2ccccc2s1,i,69,i,i,i
O=Cc1c(-c2ccc(Cl)cc2)oc2ccc(O)cc12,i,i,i,i,i
Cc1sc2ncnc(N[C@@H](Cc3c[nH]c4ccccc34)C(=O)O)c2c1C,i,48,i,i,i
O=C(NC1CC1)c1[nH]c(C(F)(F)F)nc1-c1ccccc1,nt,nt,i,nt,nt
O=C(N/N=C/c1cc2c(c([N+](=O)[O-])c1)OCO2)c1ccncc1,i,61,i,i,i
Cc1ccccc1NC(=O)c1nc(S(C)(=O)=O)ncc1Cl,i,i,i,i,18.1
SMILES,MC4R barr agon,AHR act,HTR2A ag,MC4R antag cAMP,FXN GAA850 act
Cc1c(C(=O)NC(C)c2ccc(-n3ccnc3)cc2)cccc1[N+](=O)[O-] (centres undefined),i,61,i,i,i
O=C1c2ccccc2NC(c2cccc(O)c2)N1Cc1ccco1 (centres undefined),i,48,i,i,i
Cc1[nH]nc(-c2ccc(OCc3cnn(-c4ccccc4)c3)cc2O)c1Oc1ccccc1F,i,49.9,i,i,i
CC(NC(=O)c1cccc(S(=O)(=O)N2CCN(Cc3ccccc3)CC2)c1)c1ccccc1Cl (centres undefined),i,nt,i,i,i
CCOc1ccccc1NC(=O)CSc1nnc2ccc(-c3cccnc3)nn12,i,49,i,i,i
COC(=O)CS(=O)(=O)c1nnc([C@H](Cc2ccccc2)NC(=O)OC(C)(C)C)o1,i,i,i,i,15
COC(=O)[C@@]12C[C@@H](CC(=O)N3CCC(c4ccccc4)CC3)C(=O)N(CCc3ccc(OC)c(OC)c3)C1=CCC(C)(C)C2,nt,nt,i,nt,nt
Cc1ccc(S(=O)(=O)Cc2cc(F)c([N+](=O)[O-])cc2[N+](=O)[O-])cc1,i,i,i,31,i
NC(=S)NNc1ccnc2cc(Cl)ccc12,i,i,i,i,i
COc1cc(-c2noc(C)c2/C=C/c2ccc(N)cc2)cc(OC)c1OC,i,71,i,i,i
